This note sets out measurements from ChEMBL document CHEMBL3865853, “Synthesis and Bioevaluation of 3,6-Diaryl-[1,2,4]triazolo[4,3-b] Pyridazines as Antitubulin Agents” (ACS Med Chem Lett, 2016).

As a reminder, the IC50 is the midpoint of a concentration-inhibition curve.

The nature of assay [1]: Cell cycle arrest in human A549 cells assessed as accumulation in G2/M phase after 12 hrs by propidium iodide-staining based FACS analysis. Type of assay: functional. A general note: A flow cytometer gives signals particle by particle.
Assay [2] can be described thus: (§1) Inhibition of pig brain tubulin polymerization measured at 1 min intervals for 90 mins by spectrophotometric analysis. The arrangement: species or system Sus scrofa. The procedure, abridged:
(§2)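 Purified tubulin incubated at room temperature with test agent (0.33–10 μM range used), paclitaxel 5.0 μM, or DMSO vehicle; polymerization followed, IC50 derived; mean ± SD of three experiments in triplicate.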

For another assay, the species on record is Sus scrofa. Described as §1. Put shortly:
as §2

Another assay deals with A549. Briefly: Inhibition of alpha-tubulin polymerization in human A549 cells assessed as destruction of tubulin network at 2 times IC50 after 12 hrs by DAPI/FITC-dual staining based fluorescence microscopic analysis. Type of assay: cell-based. Put shortly:
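Indirect immunofluorescence of microtubule network in cultured A549 cells after treatment at 2-fold IC50 concentrations; DMSO-treated cells as vehicle control.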

Assay [3] is described as follows: Cytotoxicity against human SGC7901 cells assessed as reduction in cell viability after 24 hrs by MTT assay. The conditions noted are these: SGC-7901, 24 h. Type of assay: functional, cell-based. The procedure, abridged: (§3)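 MTT viability assay on A549, HT-1080 and SGC-7901 cells; IC50 as concentration giving 50% inhibition; each experiment run in triplicate.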

The nature of assay [4]: Cytotoxicity against human HT1080 cells assessed as reduction in cell viability after 24 hrs by MTT assay. Type of assay: functional, cell-based. Conditions: HT-1080, 24 h. The procedure, abridged:
as §3
Background: Formazan colour is commonly taken as a measure of viable cells.

A short description of assay [5]: Cytotoxicity against human A549 cells assessed as reduction in cell viability after 24 hrs by MTT assay. Type of assay: functional, cell-based. Conditions: A549, 24 h. The procedure, abridged: as §3
Assay [6] can be described thus: Cell cycle arrest in human A549 cells assessed as accumulation in G2/M phase at 0.016 uM by propidium iodide-staining based FACS analysis. Type of assay: functional. Conditions: TDE = time-dependent effect.
The nature of assay [7]: Cell cycle arrest in human A549 cells assessed as accumulation in G2/M phase at 0.018 uM by propidium iodide-staining based FACS analysis. Type of assay: functional.

Active and inactive are the calls of the source. The rule behind the calls is not given here.

With `COc1ccc(-c2ccc3nnc(-c4cc(OC)c(OC)c(OC)c4)n3n2)cc1N`, the Activity result in assay [1] is “Dose-dependent effect”; in assay [6], “Tde”. Besides, the IC50 in assay [2] stood at 1.8 µM; in assay [3], 0.014 µM; in assay [4], 0.012 µM; in assay [5], 0.008 µM. In addition, in the assay filed under Sus scrofa, the inhibition entry was “Dose-dependent effect”. In the assay with A549, the inhibition entry was “Active”.

On to `COc1ccc(-c2ccc3nnc(-c4ccc(OC)c(OC)c4OC)n3n2)cc1N`, for which the IC50 stood at 0.91 µM in [3], 0.92 µM in [4] and 2.62 µM in assay [5].

Take `COc1ccc(-c2nnc3ccc(-c4ccc(C)cc4)nn23)c(OC)c1OC`: the results for the IC50 in assay [3], in [4] and in assay [5] were 4.53 µM, 0.17 µM and 10.4 µM, respectively.

As for `COc1cc(-c2nnc3ccc(-c4ccc([N+](=O)[O-])cc4)nn23)cc(OC)c1OC`, the IC50 was found to be 2.38 µM in assay [3], 4.94 µM in [4] and 3.85 µM in assay [5].

`COc1cc(-c2nnc3ccc(-c4ccc(F)cc4)nn23)cc(OC)c1OC`: the IC50 in [3] is 2.02 µM; in assay [4] it was 0.021 µM; in [5] it was 2.18 µM.

Turning to `COc1cc(-c2nnc3ccc(-c4ccc(N)cc4)nn23)cc(OC)c1OC`, the values for the IC50 in assay [3], in assay [4] and in assay [5] were 1.23 µM, 1.62 µM and 2.35 µM, respectively.

As to `COc1ccc(-c2ccc3nnc(-c4cc(OC)c(OC)c(OC)c4)n3n2)cc1[N+](=O)[O-]`, the IC50 in assay [3] was 2.28 µM; in [4], 6.85 µM; in [5], 4.57 µM.

For `COc1cc(-c2nnc3ccc(-c4ccc(Br)cc4)nn23)cc(OC)c1OC`, the values for the IC50 in assay [3], in assay [4] and in assay [5] were 1.28 µM, 0.15 µM and 0.78 µM, respectively.

On to `COc1cc(-c2nnc3ccc(-c4ccc(C(F)(F)F)cc4)nn23)cc(OC)c1OC`, for which the half-inhibitory concentration (IC50) in assay [3] was determined as 2.21 µM; in assay [4], 1.86 µM; in [5], 10.4 µM.

In the case of `COc1cc(-c2nnc3ccc(-c4ccc(C)cc4)nn23)cc(OC)c1OC`, the IC50 in assay [3] came to 0.016 µM; in assay [4], 0.14 µM; in assay [5], 0.023 µM.

Consider `COc1ccc(-c2ccc3nnc(-c4cc(OC)c(OC)c(OC)c4)n3n2)cc1`, for which the figures for the IC50 in assay [3], in [4] and in assay [5] were 0.26 µM, 0.017 µM and 0.051 µM, respectively.

With `COc1ccc(/C=C\c2cc(OC)c(OC)c(OC)c2)cc1O` [COMBRETASTATIN A4], the inhibition entry in the assay listed under Sus scrofa is “Dose-dependent effect”. In addition, the inhibition result with A549 is “Active”. In addition, the values for the concentration for half-maximal inhibition (IC50) in [3], in assay [4] and in assay [5] were 0.012 µM, 0.009 µM and 0.009 µM, respectively. Further, the result in assay [7] was Active.

As to `COc1ccc(-c2ccc3nnc(-c4ccc(OC)c(OC)c4OC)n3n2)cc1`, the IC50 in assay [3] worked out at 0.42 µM; in [4], 5.57 µM; in [5], 6.98 µM.

Consider `COc1cc(-c2nnc3ccc(-c4cccc(Cl)c4)nn23)cc(OC)c1OC`, for which the IC50 in [3] was 63.1 µM; in assay [4], 60.5 µM; in assay [5] it was 47.9 µM.

In the case of `COc1cc(-c2nnc3ccc(-c4ccc(C#N)cc4)nn23)cc(OC)c1OC`, the IC50 in [3] was 30.9 µM; in assay [4], 33.5 µM; in [5], 51.6 µM.

As to `COc1ccc(-c2ccc3nnc(-c4cc(OC)c(OC)c(OC)c4)n3n2)cc1F`, the IC50 in assay [3] worked out at 4.17 µM; in [4], 1.69 µM; in assay [5], 4.23 µM.

As for `COc1cc(-c2nnc3ccc(-c4cccc([N+](=O)[O-])c4)nn23)cc(OC)c1OC`, the figures for the IC50 in assay [3], in assay [4] and in assay [5] were 86.4 µM, 50 µM and 90.5 µM, respectively.

With `COc1cc(-c2nnc3ccc(-c4ccc(Cl)cc4)nn23)cc(OC)c1OC`, the IC50 in [3] came to 0.025 µM; in assay [4] it was 0.45 µM; in assay [5] it was 0.051 µM.

`COc1cc(-c2nnc3ccc(-c4cccc(N)c4)nn23)cc(OC)c1OC`: the 50% inhibitory concentration (IC50) in assay [3] was found to be 0.98 µM; in assay [4] it was 0.39 µM; in assay [5], 2.98 µM.

Take `COc1cc(-c2nnc3ccc(-c4ccc(SC)cc4)nn23)cc(OC)c1OC`: the 50% inhibitory concentration (IC50) stood at 0.098 µM in [3], 0.073 µM in assay [4] and 0.28 µM in assay [5].

For the compound `COc1ccc(-c2ccc3nnc(-c4ccc(OC)c(OC)c4OC)n3n2)cc1[N+](=O)[O-]`, the values for the half-inhibitory concentration (IC50) in assay [3], in assay [4] and in assay [5] were 9.14 µM, 18.2 µM and 11.4 µM, respectively.

Take `COc1cc(-c2nnc3ccc(-c4cccc(Br)c4)nn23)cc(OC)c1OC`: the half-inhibitory concentration (IC50) in assay [3] worked out at 59 µM; in assay [4] it was 54.5 µM; in assay [5] it was 52.2 µM.
